Source: PubChem BioAssay
Only some compounds are listed: those with a hit (about 6.4% of all), similar ones and a draw of the others.
H69AR growth 86K: growth inhibitors of human H69AR lung tumor cells. H69AR lung tumor viability, ATP luminescence, 72 h; stronger effect = lower value. viability, % at 10 µM. 85,000 compounds, 6% hits;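 active = viability at or below 40%; inactive = viability above 40%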;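 also: multidrug resistant small cell line overexpressing MRP-1 efflux transporter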
tolC growth inh: E. coli tolC mutant growth inhibition; E. coli BW25113 tolC mutant growth, OD615; growth inhibition, % at 10 µM (by protocol); 65,000 compounds, 2.2% hits; AID 573;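 active = growth inhibition at or above a cutoff equal to the mean over every tested compound plus 3 SD, cut at about 60% in these data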;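 also: growth measured after 20 h incubation at 37 °C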
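Test system – E. coli BW25113 ΔtolC::kan, tolC deletion mutant strain · Detection – OD at 615 nm · Buffer or medium – LB with kanamycin 50 µg/mL · Times – 20 h compound exposure of bacteria at 37 °C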
Fibroblast inh: blocks proliferation of human lung fibroblasts; LL 47 human lung fibroblast viability, ATP luminescence; stronger effect = lower value; viability, % at 10 µM; 85,000 compounds, 1.1% hits;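 active = viability at or below 50% in the single dose screen; inactive = viability above 50%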;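 also: compound exposure lasted 72 h before the ATP readout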
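Assay system: human lung fibroblast line LL 47, low passage. Input: 1,150 fibroblasts seeded per well. Times: overnight cell rest, 72 h compound treatment at 37 °C. Evaluation: % viability of median cell-only signal. Technique: luminescent ATP detection, CellTiter-Glo. Control set: cell-only wells, no compound.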
HUVEC inhibit: blocks proliferation of human endothelial cells | HUVEC proliferation, CellTiter-Glo luminescence, 72 h; stronger effect = lower value | viability, % at 10 µM (by protocol) | 86,000 compounds, 1.1% hits | AID 648;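 active = viability at or below 30%; inactive = viability above 30%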
Jurkat tox 60K: cytotoxicity toward Jurkat cells | Jurkat E6.1 viability, ATP luminescence, 48 h | inhibition, % at 4 µM | 56,000 compounds, 1.2% hits | AID 463;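 active = inhibition above the mean inhibition of all tested compounds plus 3 SD, cut at about 28% in these data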
Ecoli WT expand: E. coli BW25113 growth inhibition, expanded screen | OD600 absorbance | growth inhibition, % at 100 µM | 98,000 compounds, 0.15% hits;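 active = growth inhibition above about 50% at one test dose, limit read from the data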;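 also: growth measured after 20 h incubation at 37 °C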
Numbers stand for hits; n = inactive; x = not tested or not shown.

SMILES	H69AR growth 86K	tolC growth inh	Fibroblast inh	HUVEC inhibit	Jurkat tox 60K	Ecoli WT expand
COC(=O)C1=C(C)N(c2cc(Cl)cc(Cl)c2)C(=O)C1	3.6	n	n	n	x	n
O=C(NC(Cc1ccccc1)C(=O)O)c1ccc(S(=O)(=O)N2CCCCC2)cc1 (configuration not stated)	n	x	n	n	x	n
N#Cc1c(NC(=O)CSc2ncn[nH]2)sc2c1CCCC2	18.1	x	n	n	x	n
COc1ccc(NC(=O)c2cc(-c3ccccc3OC)on2)cc1	x	n	x	x	92	n
COC(=O)c1ccc(C(=O)Nc2ccc(N)cc2N)cc1	1.9	n	n	n	n	n
COCCCNC(=O)/C=C/c1ccc(Cl)cc1Cl	x	x	x	x	x	n
Cc1ccc(CONC(=O)/N=C/N(C)C)cc1	x	x	x	x	x	n
COc1ccc2nc(NC(=O)CSC3=NCCS3)sc2c1	n	n	n	29.8	n	n
CCN(CC)CCCNc1nc(-c2ccccc2)nc2ccccc12	n	x	n	n	x	x
Cc1cccc(-n2ncc3c(N(C)Cc4ccccc4)ncnc32)c1	x	93	x	x	n	x
COc1ccc(CN2CCCCC2C(=O)Nc2ccc(OC)c(OCC(C)C)c2)cc1OC (configuration not stated)	n	x	n	n	x	x
CNc1ccc(Br)cc(C(=O)/C=C/c2ccc3c(c2)OCO3)c1=O	x	x	x	x	x	n
Cc1noc(C)c1C(=O)N1CCc2ccccc21	n	n	n	n	n	n
Cc1ccc2c(c1)cc(CN(Cc1cccs1)C(=O)c1ccco1)c1nnnn12	n	n	n	n	n	n
Cc1ccccc1Cn1ccc(-c2ccc(Cl)cc2)c(C#N)c1=O	x	x	x	x	x	n
Cc1ccc(N2CCN(C(=O)c3ccccc3)CC2)c(C)c1	n	n	n	n	n	n
CCOC(=O)c1c(NC(=O)c2ccco2)n(C2CCCCC2)c2nc3ccccc3nc12	36	x	n	n	x	n
Cc1noc(C)c1CSc1ccccc1C(=O)Nc1nccs1	n	n	n	n	n	n
Cc1cc(C)n(C(=O)c2cc3ccccc3c(=O)o2)n1	n	n	n	n	n	n
Cc1cc(C)nc(SCC(=O)Nc2ccc(N3CCOCC3)c(Cl)c2)n1	n	n	n	n	58	n
CC1(C)CC(=O)C(C=NCC2CCN(C(=O)Nc3ccccc3)CC2)=C(O)C1	x	n	x	x	n	x
CCCn1nnc(NC(=O)c2cccc(OCC(C)C)c2)n1	38.3	n	n	n	x	n
Cc1c(/C=N/n2cnnc2)c2ccccc2n1CCOc1ccccc1	32	n	x	n	n	n
O=C(c1cccs1)N(Cc1nc2sc3c(c2c(=O)[nH]1)CCCC3)C1CCCC1	n	89.5	n	n	n	n
CCc1ccc(/C=N/NC(=O)c2cc(C3CC3)nc3ccc(Br)cc23)s1	x	x	x	x	x	n
SMILES	H69AR growth 86K	tolC growth inh	Fibroblast inh	HUVEC inhibit	Jurkat tox 60K	Ecoli WT expand
COc1ccc2cc3cc(C(=O)Nc4ccc5c(c4)OCCO5)oc3nc2c1	40	n	n	26	n	n
COc1cc(S(=O)(=O)N2CCC(O)(c3cccc(C(F)(F)F)c3)CC2)ccc1-n1cnnn1	n	100	n	n	x	n
O=C(NCCN1CCOCC1)c1cc(=O)[nH]c2ccc(Br)cc12	n	n	n	n	n	n
c1ccc(-c2nnc(-c3ccccn3)nc2NC2CCCCC2)cc1	37	x	19	18	x	100
CC1=NCC(C)c2c1[nH]c1ccccc21 (configuration not stated)	x	x	x	x	x	n
CCn1c(SCC(=O)OC2CCCCC2)nc2ccccc2c1=O	n	72	n	n	n	n
Cc1nn(-c2ccccc2)c(OC(=O)c2cccs2)c1S(=O)(=O)c1ccccc1	x	n	x	x	n	n
O=S(=O)(Cc1ccccc1)N1CCc2ccccc21	28	n	n	n	n	n
CCN(CC)S(=O)(=O)c1ccc(-c2nnc(SCC(=O)N3CCc4ccccc43)o2)cc1	4.4	n	35	n	n	x
COc1cccc(-n2ccnc2SCC(=O)Nc2nccs2)c1	n	n	n	n	n	n
CCN(CC)c1ccc(C2C(C(=O)OC(C)C)C(=O)CC(C)(O)C2C(=O)OC(C)C)cc1 (configuration not stated)	x	x	x	x	x	n
CCOc1cccc2cc(-c3cn4cc(C)ccc4n3)c(=O)oc12	x	n	24.2	n	n	n
O=S(=O)(c1ccc2c(c1)nc(COc1ccc(Cl)cc1)n2CC1CCCO1)N1CCOCC1 (configuration not stated)	5.8	n	5.7	n	n	n
N=c1c2c(-c3ccccc3)c(-c3ccccc3)n(Cc3ccco3)c2ncn1Cc1ccco1	1.4	64.3	x	2.7	47.3	n
COC(=O)c1c(-c2ccc3ccccc3c2)csc1NC(=O)Cc1ccc(OC)c(OC)c1	x	x	x	x	x	n
COc1cc2c(cc1NC(=O)CSc1nnc(Cc3cccs3)n1Cc1ccco1)oc1ccccc12	37	x	n	n	x	n
O=C(NCc1cccnc1)c1ccc(COc2ccccc2Br)o1	n	n	n	n	n	n
COC(=O)C1=C(C)N(C)C(C)=C(C(=O)OC)C1c1ccc(F)c(Br)c1	n	73	n	n	n	n
CCC(C)C(NCc1cccc(C)c1)C(=O)O (configuration not stated)	x	n	x	x	x	x
COc1ccc(CCn2c(N3CCN(C)CC3)nc3c2c(=O)[nH]c(=O)n3C)cc1	n	n	n	n	n	n
CCOC(=O)C1CCN(Cc2ccc(O)c3ncccc23)CC1	1.1	n	n	n	43.2	n
CNc1nc2c(c(=O)n(C)c(=O)n2C)n1Cc1ccccc1	n	n	n	n	45	n
CCc1cc(/C(Cc2ccccn2)=N\O)c(O)cc1O	n	x	n	n	x	n
C=CCN1C(=Nc2cccnc2)SCC1(O)c1ccc(C)cc1 (configuration not stated)	34.1	n	n	1.8	39.2	n
c1ccc(Nc2nc(N3CCCCC3)nc(N3CCNCC3)n2)cc1	x	n	x	x	n	n
SMILES	H69AR growth 86K	tolC growth inh	Fibroblast inh	HUVEC inhibit	Jurkat tox 60K	Ecoli WT expand
CC(C)(C)OC(=O)N[C@@H](Cc1ccccc1)c1nnc(SCC(=O)c2ccc(Cl)cc2)o1	n	x	29.4	n	x	n
Cc1ccc(S(=O)(=O)N2CCN(C(=O)c3cc(=O)[nH]c4ccccc34)CC2)c(C)c1	39	n	n	n	n	n
COc1ccc(N2C(=O)C3CCCN3C2c2ccccc2)cc1 (configuration not stated)	n	n	n	n	n	n
CCCCCCC(=O)N(O)C1CC(=O)N(Cc2ccccc2)C1=O (configuration not stated)	n	n	n	n	n	n
CC(C)(C)NC(=O)c1ccc(Sc2ccccc2)c([N+](=O)[O-])c1	x	x	x	x	x	n
COc1ccccc1-c1cc(C(=O)Nc2cccnc2)no1	x	n	x	x	72	n
CCC(CC)C1C(C#N)=C(N)Oc2n[nH]c(-c3ccccc3)c21 (configuration not stated)	36.0	x	n	n	x	n
c1ccc(OCCCCn2cnc3ccccc32)cc1	n	n	n	n	33	n
CSc1cc(-c2ccccc2)n(Cc2c(Cl)cccc2Cl)c(=O)c1C#N	12	x	33	n	x	n
O=C(NCCCCNC(=O)c1ccc(Br)s1)c1ccc(Br)s1	x	x	x	x	x	n
